This is a sample that favours compounds with a hit; in the whole collection about 1.4% have one here.
TNAP inh no acc: human TNAP enzyme inhibitors, primary screen, biochemical, luminescent, no phosphate acceptor, uHTS; AID 1012, 2008; Alkaline phosphatase, tissue-nonspecific isozyme (Homo sapiens), P05186; hit rate 0.26% among 200,000; purified TNAP, CDP-star luminescence, 30 min; inhibition, % at 20 µM;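 active means tissue-nonspecific alkaline phosphatase inhibition above about 50% at 20 µM in the single-dose screen, limit read from the data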
CHT inh: inhibitors of human choline transporter CHT; High affinity choline transporter 1 (Homo sapiens), Q9GZV3; CHT-expressing cells, membrane potential dye, choline response; hits give low values; B-score at 10 µM; AID 488975, 2010; hit rate 0.86% among 310,000;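 active means B-score over 3 SD under the library average, and starting fluorescence ratio not unusually high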;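 further: choline stimulus applied at its EC90 after an EC20 pre-addition; B-score computed on integrated fluorescence ratio after choline addition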
TNAP act hiacc: TNAP activators at high phosphate acceptor level, primary screen, biochemical, luminescence, uHTS; activation factor at 20 µM; AID 1136, 2008; Alkaline phosphatase, tissue-nonspecific isozyme (Homo sapiens), P05186; purified TNAP, CDP-star luminescence, 1 M DEA, 30 min; hits give high values; 0 = EDTA background, 1 = DMSO-only activity; 200,000 tested, under 10 active;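 active means activation factor at least 2 at 20 µM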
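Assay system: human TNAP; Input: enzyme diluted 1/800 final; Reagent: CDP-star luminogenic substrate at 100 µM final; Timing: 30 min, room temperature; Signal: luminescence; Evaluation: TNAP activation factor scaled between EDTA and DMSO control wells.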
ABCB6 inh 2: ABCB6 transporter inhibitors, primary screen, K562-ABCB6 cells, flow cytometry, MLPCN library | ATP-binding cassette sub-family B member 6 (Homo sapiens), Q9NP58 | K562-ABCB6 porphyrin accumulation, 1 h; hits give low values | fluorescence ratio to DMSO, % at 10 µM | hit rate 0.19% among 360,000 | AID 602162, 2011;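 active means fluorescence ratio to DMSO below 75%, the collection mean minus 3 SD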;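 further: signal is porphyrin accumulated inside mitochondria; lower ratio means ABCB6 inhibition with less porphyrin fluorescence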
Target sequence (Q9NP58 whole entry, looked up): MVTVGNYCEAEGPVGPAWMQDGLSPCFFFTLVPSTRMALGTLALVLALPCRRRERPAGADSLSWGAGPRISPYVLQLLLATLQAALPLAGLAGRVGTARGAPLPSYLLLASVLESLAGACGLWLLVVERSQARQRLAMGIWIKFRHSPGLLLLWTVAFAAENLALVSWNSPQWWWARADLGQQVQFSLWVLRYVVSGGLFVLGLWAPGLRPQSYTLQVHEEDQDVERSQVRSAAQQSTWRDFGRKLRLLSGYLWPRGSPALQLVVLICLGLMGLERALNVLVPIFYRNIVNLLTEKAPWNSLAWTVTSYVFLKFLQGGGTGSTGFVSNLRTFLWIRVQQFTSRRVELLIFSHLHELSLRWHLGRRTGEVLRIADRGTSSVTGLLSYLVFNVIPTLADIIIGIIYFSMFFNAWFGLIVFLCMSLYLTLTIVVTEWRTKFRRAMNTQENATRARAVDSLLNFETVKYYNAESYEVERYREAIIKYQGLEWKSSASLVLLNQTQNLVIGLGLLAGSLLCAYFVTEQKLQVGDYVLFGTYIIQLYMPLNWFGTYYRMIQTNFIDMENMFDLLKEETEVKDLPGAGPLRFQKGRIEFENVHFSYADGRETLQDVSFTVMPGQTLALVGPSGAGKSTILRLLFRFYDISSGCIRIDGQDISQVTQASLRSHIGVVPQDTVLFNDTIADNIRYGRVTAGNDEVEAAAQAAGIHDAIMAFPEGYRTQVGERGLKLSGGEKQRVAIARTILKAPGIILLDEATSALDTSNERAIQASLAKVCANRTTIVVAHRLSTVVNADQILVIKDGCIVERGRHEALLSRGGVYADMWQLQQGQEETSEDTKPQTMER
CHT allo act: CHT positive allosteric modulators, primary screen, cell-based, membrane potential dye, choline EC20; B-score at 10 µM; hit rate 0.49% among 310,000; CHT-expressing cells; hits give high values; LV-AA mutant CHT in HEK293 cells; High affinity choline transporter 1 (Homo sapiens), Q9GZV3;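 active means initial fluorescence not abnormally high and integrated response B-score, plate-corrected, over 3 SD above library mean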
TNAP inh hi DEA: human TNAP enzyme inhibitors, primary screen, biochemical, luminescent, high phosphate acceptor level, uHTS. purified TNAP, CDP-star luminescence, 1 M DEA. inhibition, % at 20 µM. hit rate 0.03% among 200,000. AID 1135, 2008;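 active means over 50% inhibition of tissue-nonspecific alkaline phosphatase at 20 µM in the single-dose screen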
CHT act confirm: CHT activators, confirmation, cell-based, membrane potential dye, duplicate. hit rate 91% among 2,500. shares compounds with CHT allo act. activation, % at 10 µM. CHT-expressing cells, membrane potential dye fluorescence (FDSS); % of choline EC20–EC90 response window; HEK293 expressing CHT LV-AA mutant; choline added at its EC20;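 active means primary screen active, with duplicate mean activation above negative control mean plus 3 SD, cut at about 11% in these data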
HEK293 MP dye: membrane potential response in parental HEK293 cells, counter-screen for CHT activator project, cell-based, membrane potential dye; ratio readout change at 10 µM, hits read low; shares compounds with CHT allo act; membrane potential dye fluorescence (FDSS); measured after EC20 choline addition; AID 623908, 2012; hit rate 62% among 2,500;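 active means duplicate-averaged ratio beyond 3 SD from buffer wells, up or down, though filed actives are nearly all decreases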
Numbers stand for hits; – = inactive; · = no result shown.

SMILES	TNAP inh no acc	CHT inh	TNAP act hiacc	ABCB6 inh 2	CHT allo act	TNAP inh hi DEA	CHT act confirm	HEK293 MP dye
COc1ccc(O)c(C(=O)c2cnn(C(=O)c3ccc(C)cc3)c2)c1	·	·	·	–	·	·	·	·
Nc1[nH]c(C(=O)c2ccccc2)c(-c2cccc3ccccc23)c1C(=O)NCc1ccccc1	·	·	·	–	·	·	·	·
Cc1cc(C)c(-n2c(O)c(C=NCCN3CCOCC3)c(=O)[nH]c2=O)c(C)c1	–	–	–	–	9.84	–	16.5	–
COC(=O)CSc1nc2ccc(NC(=O)c3ccccc3C(=O)N3CCOCC3)cc2s1	–	–	–	–	–	–	·	·
CCN(Cc1ccccc1)CC(O)COC(c1ccc(OC)cc1)c1ccc(OC)cc1 (configuration not stated)	·	–	·	–	–	·	15	–
COc1ccc(C(=O)NCc2ccncc2)cc1S(=O)(=O)NCc1ccc(Cl)cc1	·	·	·	–	·	·	·	·
c1ccc(-c2nc(N3CCOCC3)c3ccccc3n2)nc1	–	–	–	–	10	–	69.4	-82.9
CCOC(=O)c1sc2nccc(OC)c2c1N=CN(C)C	–	–	–	–	6.6	–	63	-35
O=C(CSC1=NCCN1)Nc1cccc([N+](=O)[O-])c1	–	–	–	–	6.68	–	50.6	-45.4
COc1cccc(NC(=O)CN(C)C(=O)c2oc3c(ccc4ccccc43)c2C)c1	·	–	·	–	–	·	·	·
Cc1noc(NS(=O)(=O)c2ccc(NC(=O)c3cnc4scc(C)n4c3=O)cc2)c1C	–	–	–	–	–	–	·	·
CCC1CCc2sc(C(=O)NCC(c3ccc(OC)cc3)N3CCCC3)cc2C1 (configuration not stated)	·	–	·	–	–	·	22	–
C=CCNC(=S)N1CCC(C(=O)c2ccc(Cl)cc2)CC1	·	–	·	–	–	·	·	·
Cc1cc(C)c(NC(=O)CNC(=O)CN(C)Cc2ccc(Br)s2)c(C)c1	·	·	·	–	·	·	·	·
CC/C(=C/c1sc2ccccc2[n+]1CC)SC	–	–	–	–	6.5	–	51	–
CCN(CC)CCNC1=NCCn2c1cc1cc(OC)ccc12	–	–	–	–	8.2	–	60	-51
COc1ccc(NS(=O)(=O)c2cccc(-c3nnc4n3CCCCC4)c2)cc1	–	–	–	–	–	–	18	–
Cc1cccn2c(=O)c3cc(C(=O)NC4CCCC4)c(=N)n(CCc4ccccc4)c3nc12	·	–	·	–	–	·	–	-29
CCN1C(=NCc2cccc(Cl)c2)N[C@@H](c2cccc(F)c2)C(C(=O)OC)=C1C	·	–	·	–	–	·	–	–
O=C(NC1CCCCC1)c1ccc(S(=O)(=O)N2CCOCC2)cc1	–	–	–	–	–	–	·	·
Cc1nn(C)c(C)c1CN(C)S(=O)(=O)c1ccc(F)cc1	–	–	–	–	–	–	·	·
CC1CCCCN1C(=O)c1ccc(NC(=O)c2ccccc2Cl)cc1 (configuration not stated)	–	–	–	–	–	–	·	·
O=C(NN=Cc1cc(Cl)ccc1[N+](=O)[O-])c1ccco1	·	·	·	–	·	·	·	·

Screens: PubChem BioAssay, several laboratories
